The subject of data set [1] is Rattus norvegicus. In words: Analgesic activity in rat assessed as prolongation of latency period at 15 mg/kg, ip measured after 2 hrs by hot-plate test relative to control. The data set is classed as functional. Summed up: (§1)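 Hot-plate test in rats. Compounds were given by intraperitoneal injection. Latency was read at 1 h and, for some compounds, also at 2 h after dosing. Results are expressed as % prolongation of the latent period versus vehicle-treated control. Significance was given as p-values.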

The nature of data set [2]: Acute toxicity in mouse at 150 mg/kg, ip administered as single dose. The class given is organism-based. As to conditions: in vivo. Summed up: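 Mice, single intraperitoneal dose, following OECD Guideline for testing of chemicals; three mice per dose level; doses tested 10–300 mg/kg. Read-out is the number of survivors out of 3, used to estimate the expected LD50 range.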

Data set [3] has as its system Erythrocyte. In words: Antioxidant activity in human erythrocytes assessed as protection against AAPH-induced hemolysis at 50 uM preincubated for 20 mins followed by AAPH addition and measured after 2 hrs by spectrophotometric method relative to control. The data set is classed as functional. As to conditions: time 140 min, 2.333 h. Summed up:
(§2)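 Erythrocyte hemolysis assay with AAPH as the free-radical initiator, testing 50 and 400 µM. Results are expressed as relative protection of membranes against oxidative damage, each the mean of two independent experiments.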

Data set [4] is described as follows: Antioxidant activity assessed as ABTS radical scavenging activity measured after 1 hr by UV-vis spectrophotometric method. The data set is classed as functional. Summed up: (§3)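 ABTS cation-radical decolorization was read spectrophotometrically as the fall in absorbance after 1 h. Trolox was the reference. TEAC was taken as the ratio of concentration-response slopes, test/Trolox, and IC50 was also derived. Data are mean ± SEM, n = 3.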

Data set [5] deals with Erythrocyte. In words: Antioxidant activity in human erythrocytes assessed as protection against AAPH-induced hemolysis at 400 uM preincubated for 20 mins followed by AAPH addition and measured after 2 hrs by spectrophotometric method relative to control. The data set is classed as functional. The following applies: time 140 min, 2.333 h. Summed up:
as §2

In data set [6] the test system is Rattus norvegicus. In words: Analgesic activity in rat assessed as prolongation of latency period at 15 mg/kg, ip measured after 1 hr by hot-plate test relative to control. The data set is classed as functional. Summed up: as §1
A general note: Hot-plate and tail-flick tests time the reaction to a heat stimulus.

Data set [7] has as its system Rattus norvegicus. In words: Antiinflammatory activity in rat model of carrageenan-induced paw edema assessed as inhibition of hind paw swelling at 15 mg/kg, ip measured after 5 hrs. The class given is functional, organism-based. In general terms: Carrageenan injected into the paw causes an acute inflammation.
The test system of a further data set is Trichophyton tonsurans. In words: Antifungal activity against Trichophyton tonsurans. The class given is functional.
Another data set concerns Streptococcus pyogenes. In words: Antibacterial activity against Streptococcus pyogenes. The class given is functional.
The next data set has as its system Trichophyton rubrum. In words: Antifungal activity against Trichophyton rubrum. The data set is classed as functional.
For a further data set, the system named is Trichophyton violaceum. In words: Antifungal activity against Trichophyton violaceum. The data set is classed as functional.
The test system of data set [8] is Staphylococcus aureus. In words: Antibacterial activity against Staphylococcus aureus. The class given is functional.
A further data set relates to Shigella flexneri. In words: Antibacterial activity against Shigella flexneri. The data set is classed as functional.
The test system of a further data set is Microsporum canis. In words: Antifungal activity against Microsporum canis. The data set is classed as functional.
The test system of another data set is Pseudomonas aeruginosa. In words: Antibacterial activity against Pseudomonas aeruginosa. The data set is classed as functional.
For data set [9], the system named is Trichophyton interdigitale. In words: Antifungal activity against Trichophyton mentagrophytes var. interdigitale. The data set is classed as functional.
The next data set deals with Epidermophyton floccosum. In words: Antifungal activity against Epidermophyton floccosum. The class given is functional.
The next data set concerns Proteus vulgaris. In words: Antibacterial activity against Proteus vulgaris. The class given is functional.
The test system of another data set is Serratia marcescens. In words: Antibacterial activity against Serratia marcescens. The data set is classed as functional.
For a further data set, the system named is Klebsiella pneumoniae. In words: Antibacterial activity against Klebsiella pneumoniae. The class given is functional.
In a further data set the test system is Candida albicans. In words: Antifungal activity against Candida albicans. The data set is classed as functional.
The test system of another data set is Nannizzia gypsea. In words: Antifungal activity against Trichophyton gypseum. The class given is functional.
The test system of another data set is Escherichia coli. In words: Antibacterial activity against Escherichia coli. The class given is functional.
For the next data set, the system named is Citrobacter braakii. In words: Antibacterial activity against Citrobacter braakii. The class given is functional.
Data set [10] deals with Staphylococcus aureus. In words: Antibacterial activity against methicillin resistant Staphylococcus aureus. The data set is classed as functional.
The next data set concerns Neisseria gonorrhoeae. In words: Antibacterial activity against Neisseria gonorrhoeae. The class given is functional.
Data set [11] is described as follows: Antioxidant activity assessed as AAPH scavenging activity by measuring residual fluorescence at 10 uM measured at 1 min interval for 30 mins by ORAC fluorescein assay relative to control. The data set is classed as functional. The essentials:
(§4)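 ORAC-FL assay with fluorescein as the probe and AAPH as the peroxyl radical generator. The loss of fluorescence over time was followed, and the result is given as % fluorescence restored at 10 and 50 µM. Each value is the mean of two independent experiments.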

A short description of data set [12]: Antioxidant activity assessed as AAPH scavenging activity by measuring residual fluorescence at 50 uM measured at 1 min interval for 30 mins by ORAC fluorescein assay relative to control. The data set is classed as functional. Summed up: as §4
A short description of data set [13]: Antioxidant activity assessed as trolox equivalent of ABTS radical scavenging activity measured after 1 hr by UV-vis spectrophotometric method. The class given is functional. Summed up:
as §3

In data set [14] the test system is Mycobacterium tuberculosis. In words: Antitubercular activity against Mycobacterium tuberculosis H37Rv. The class given is functional. The essentials: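 Mycobacterium tuberculosis strain H37Rv; minimum inhibitory concentration (MIC) taken as the lowest level needed to inhibit bacterial growth; isoniazid and pyrazinamide served as reference drugs.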
Data set [15] has as its system Rattus norvegicus. In words: Antiinflammatory activity in rat model of carrageenan-induced paw edema assessed as inhibition of hind paw swelling at 15 mg/kg, ip measured after 1 hr relative to control. The class given is functional.
Data set [16] can be described thus: Selectivity index, ratio of IC50 for HDF cells to IC50 for human HeLa cells. The class given is toxicity. The following applies: HDF cells versus HeLa cells, read-out: Ratio IC50.
The next data set has as its system HeLa. In words: Cytotoxicity against human HeLa cells. The class given is functional, cell-based.
The subject of data set [17] is Rattus norvegicus. In words: Antiinflammatory activity in rat model of carrageenan-induced paw edema assessed as inhibition of hind paw swelling at 15 mg/kg, ip measured after 3 hrs relative to control. The data set is classed as functional.
A further data set concerns NHDF. In words: Cytotoxicity against HDF cells. The data set is classed as cell-based, Homo sapiens. As to conditions: Homo sapiens, NHDF; read-out: IC50.

Converted amounts (≈) assume the structure as drawn. The source made the active and inactive calls. No cut-off for these calls is given here.

Consider `Nc1c(C(F)(F)F)n[nH]c1-c1ccccc1`, for which the Activity in the data set on Rattus norvegicus [1] is recorded as 66.7%; in data set [2], “Non-Toxic”; with Rattus norvegicus [6], 56.7%. Also, the entries for the “fold change (FC)” value in the data set on Erythrocyte [3] and with Erythrocyte [5] were 1.1 and 0.02, respectively. Also, the IC50 (as a rule, the concentration at which inhibition is half-maximal) in data set [4] turned out to be 14.1 µM.
On to `CS(=O)(=O)c1ccc(-n2nc(C(F)(F)F)c(N=O)c2-c2ccccc2)cc1`, for which, in the data set with Rattus norvegicus [7], the outcome was Active. In addition, the minimum inhibitory concentration (MIC) (commonly the least concentration at which growth counts as inhibited) was more than 200 µg/mL in the data set on Trichophyton tonsurans; more than 250 µg/mL in the data set with Streptococcus pyogenes; 200 µg/mL (≈ 506 µM) against Trichophyton rubrum; more than 200 µg/mL in the data set with Trichophyton violaceum; more than 250 µg/mL with Staphylococcus aureus [8]; more than 250 µg/mL against Shigella flexneri. The minimum inhibitory concentration (MIC) with Microsporum canis is 200 µg/mL (≈ 506 µM); in the data set on Pseudomonas aeruginosa, more than 250 µg/mL; in data set [9] it was 200 µg/mL (≈ 506 µM); with Epidermophyton floccosum, 200 µg/mL (≈ 506 µM); with Proteus vulgaris it was more than 250 µg/mL; in the data set with Serratia marcescens, more than 250 µg/mL. The MIC was more than 250 µg/mL with Klebsiella pneumoniae; more than 200 µg/mL in the data set on Candida albicans; 200 µg/mL (≈ 506 µM) in the data set on Nannizzia gypsea; more than 250 µg/mL in the data set with Escherichia coli; more than 250 µg/mL with Citrobacter braakii; 31.2 µg/mL (≈ 78.9 µM) with Staphylococcus aureus [10]. This molecule also gave a minimal inhibitory concentration (MIC) in the data set with Neisseria gonorrhoeae of 62.5 µg/mL (≈ 158 µM).
As for `Cc1ccc(-c2[nH]nc(C(F)(F)F)c2N=O)cc1`, in the data set with Rattus norvegicus [7], the result was Active. In addition, the Activity in data set [11] was -60%; in data set [12] it was -99.8%; in [2], “Non-Toxic”; in [13] it was 0.02 equiv. Besides, the result with Rattus norvegicus [1] and in the data set on Rattus norvegicus [6] was inactive. For the same molecule, the “fold change (FC)” value in the data set on Erythrocyte [3] and in the data set with Erythrocyte [5] was 1.03 throughout.
As for `O/N=C1\C(c2ccccc2)=NN(c2ccccc2)C1(O)C(F)(F)F` (stereo not given), in the data set on Rattus norvegicus [7], the result was Active. The MIC in the data set with Trichophyton tonsurans was 50 µg/mL (≈ 149 µM); in the data set on Streptococcus pyogenes, more than 250 µg/mL; in the data set with Trichophyton rubrum, 25 µg/mL (≈ 74.6 µM); against Trichophyton violaceum, 100 µg/mL (≈ 298 µM); in the data set on Staphylococcus aureus [8], 31.2 µg/mL (≈ 93.1 µM); with Shigella flexneri, more than 250 µg/mL. The MIC was 100 µg/mL (≈ 298 µM) in the data set with Microsporum canis; more than 250 µg/mL with Pseudomonas aeruginosa; 100 µg/mL (≈ 298 µM) in data set [9]; 100 µg/mL (≈ 298 µM) against Epidermophyton floccosum; more than 250 µg/mL in the data set on Proteus vulgaris; more than 250 µg/mL against Serratia marcescens. Besides, the MIC against Klebsiella pneumoniae was more than 250 µg/mL; in the data set on Candida albicans, 50 µg/mL (≈ 149 µM); in the data set with Nannizzia gypsea it was 100 µg/mL (≈ 298 µM); against Escherichia coli, more than 250 µg/mL; with Citrobacter braakii, more than 250 µg/mL; against Staphylococcus aureus [10], 31.2 µg/mL (≈ 93.1 µM). In addition, the minimal inhibitory concentration (MIC) in the data set with Neisseria gonorrhoeae stood at 31.2 µg/mL (≈ 93.1 µM). The IC50 in data set [4] came to 48.6 µM. The Activity in data set [13] stood at 0.44 equiv.
`O=Nc1c(C(F)(F)F)n[nH]c1-c1ccccc1`: the minimum inhibitory concentration (MIC) in data set [14] is 0.36 µg/mL (≈ 1.49 µM); in the data set with Trichophyton tonsurans, more than 200 µg/mL; in the data set on Streptococcus pyogenes, 7.8 µg/mL (≈ 32.3 µM); against Trichophyton rubrum, more than 200 µg/mL; in the data set on Trichophyton violaceum, more than 200 µg/mL; against Staphylococcus aureus [8], 31.2 µg/mL (≈ 129 µM). Moreover, the MIC against Shigella flexneri is 31.2 µg/mL (≈ 129 µM); in the data set with Microsporum canis, more than 200 µg/mL; against Pseudomonas aeruginosa, 125 µg/mL (≈ 518 µM); in data set [9] it was more than 200 µg/mL; against Epidermophyton floccosum it was more than 200 µg/mL; against Proteus vulgaris it was 31.2 µg/mL (≈ 129 µM). Also, the minimum inhibitory concentration (MIC) in the data set with Serratia marcescens is 62.5 µg/mL (≈ 259 µM); against Klebsiella pneumoniae it was 62.5 µg/mL (≈ 259 µM); in the data set with Candida albicans, 100 µg/mL (≈ 415 µM); against Nannizzia gypsea it was more than 200 µg/mL; in the data set on Escherichia coli, 62.5 µg/mL (≈ 259 µM); in the data set with Citrobacter braakii it was 62.5 µg/mL (≈ 259 µM). Moreover, the minimum inhibitory concentration (MIC) against Staphylococcus aureus [10] and against Neisseria gonorrhoeae was 62.5 µg/mL (≈ 259 µM) in each case. In addition, in the data set on Rattus norvegicus [7], the result was Active. For the same molecule, the Activity was -80.4% in data set [11], -119% in data set [12], “Dose-dependent effect” with HeLa and 51.7% in the data set with Rattus norvegicus [6]. Besides, in the data set on Rattus norvegicus [15], the inhibition entry was “inactive”. For the same molecule, the “fold change (FC)” value was 0.99 in the data set with Erythrocyte [3] and 1.05 in the data set on Erythrocyte [5]. In [16], the selectivity ratio came to 0.76. The IC50 came to 1.86 µM with HeLa (Homo sapiens, HeLa, read-out: IC50) and 1.42 µM with NHDF. In the data set with Rattus norvegicus [17], the inhibition in vivo (in general, the drop in the measured response relative to a control, in per cent) at 15 mg/kg was 32%. The outcome in [13] was inactive.

Source of the values: ChEMBL document CHEMBL4765448, “Multiple biological active 4-aminopyrazoles containing trifluoromethyl and their 4-nitroso-precursors: Synthesis and evaluation” (Eur J Med Chem, 2020).
